One block for each molecule: values may come before it. Activity calls are given as the source filed them. No cut-off for these calls is given here.
How the values were obtained:
Rattus norvegicus [1] = assay: Reduction in wrap restraint stress-induced defecation in rat diarrhea-predominant irritable bowel syndrome model at 30 to 100 mg/kg, po administered 1 hr prior to induction of stress; assay type: functional, organism-based
In short: (§1)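 Lightly anesthetized rats had upper bodies wrapped with adhesive tape, then returned to observation cages; feces counted 1 h after wrapping. Compound or vehicle given orally 1 h before restraint; unwrapped animals as normal group. n = 8 per group, mean (SD); Wilcoxon and nonparametric Dunnett's tests.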

Rattus norvegicus [2] = assay: Reduction in wrap restraint stress-induced defecation in rat diarrhea-predominant irritable bowel syndrome model at 1 to 10 mg/kg, po administered 1 hr prior to induction of stress; assay type: functional, organism-based; in short: as §1
[3] = target: T1, 5-hydroxytryptamine receptor 3A (Homo sapiens) (UniProt P46098); assay: Displacement of [3H]BRL-43694 from human 5HT3 receptor expressed in HEK293 cells at 100 nM by liquid scintillation counting; assay type: cell-based
T1 sequence (whole entry): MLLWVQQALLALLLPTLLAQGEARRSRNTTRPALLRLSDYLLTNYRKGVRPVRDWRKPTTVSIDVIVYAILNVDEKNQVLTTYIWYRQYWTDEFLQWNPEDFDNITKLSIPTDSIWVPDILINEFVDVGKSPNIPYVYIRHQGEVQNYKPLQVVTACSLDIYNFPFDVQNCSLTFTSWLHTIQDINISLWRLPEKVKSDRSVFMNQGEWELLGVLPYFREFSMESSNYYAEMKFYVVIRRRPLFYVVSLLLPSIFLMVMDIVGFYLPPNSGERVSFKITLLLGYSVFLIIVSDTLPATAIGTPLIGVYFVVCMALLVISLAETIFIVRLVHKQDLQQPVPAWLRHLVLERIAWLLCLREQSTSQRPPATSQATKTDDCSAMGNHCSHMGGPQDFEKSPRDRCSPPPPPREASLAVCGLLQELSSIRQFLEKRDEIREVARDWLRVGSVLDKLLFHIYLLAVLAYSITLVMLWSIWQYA
In short: (§2)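 HEK-293 membranes expressing human 5-HT3 were incubated with 0.5 nmol/L [3H]BRL-43694 (final) for 60 min at 25 °C. Buffer: 50 mM Tris-HCl, 5 mM MgCl2, 1 mM EDTA, pH 7.5. Compound came from 270 μmol/L DMSO stock, diluted in buffer. Filtration was through GF/B presoaked in 0.5% polyethyleneimine, with two cold Tris washes. Run in duplicate or triplicate; percent inhibition calculated.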

[4] = target: T2, 5-hydroxytryptamine receptor 1A (Homo sapiens) (UniProt P08908); assay: Displacement of [3H]8-OH-DPAT from human 5HT1A receptor expressed in CHO cells at 100 nM by liquid scintillation counting; assay type: cell-based
T2 sequence (whole entry): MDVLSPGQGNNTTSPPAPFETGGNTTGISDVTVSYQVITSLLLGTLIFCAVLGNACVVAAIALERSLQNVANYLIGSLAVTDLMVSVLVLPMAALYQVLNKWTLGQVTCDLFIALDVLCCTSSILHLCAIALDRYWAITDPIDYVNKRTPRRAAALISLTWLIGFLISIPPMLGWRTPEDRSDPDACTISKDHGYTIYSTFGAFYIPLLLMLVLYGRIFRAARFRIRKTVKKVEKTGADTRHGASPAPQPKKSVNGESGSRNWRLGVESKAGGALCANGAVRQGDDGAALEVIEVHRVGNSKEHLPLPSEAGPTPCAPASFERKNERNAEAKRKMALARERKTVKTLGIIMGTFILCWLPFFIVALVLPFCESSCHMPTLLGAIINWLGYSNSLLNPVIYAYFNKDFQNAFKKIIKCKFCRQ
In short: (§3)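 CHO-cell membranes with human 5-HT1A were incubated with 0.25 nmol/L [3H]8-OH-DPAT (final) for 60 min at 27 °C. Buffer: 50 mM Tris-HCl, 10 mM MgSO4, 0.5 mM EDTA, 0.1% ascorbic acid, pH 7.4. Compound came from 270 μmol/L DMSO stock, diluted in buffer. Filtration was through GF/C presoaked in 0.3% polyethyleneimine, with two cold Tris washes. Run in duplicate or triplicate; percent inhibition of binding calculated.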

[5] = target: T2, 5-hydroxytryptamine receptor 1A (Homo sapiens); assay: Displacement of [3H]8-OH-DPAT from human 5HT1A receptor expressed in CHO cells at 1000 nM by liquid scintillation counting; assay type: cell-based; in short: as §3
[6] = target: T1, 5-hydroxytryptamine receptor 3A (Homo sapiens); assay: Displacement of [3H]BRL-43694 from human 5HT3 receptor expressed in HEK293 cells at 1000 nM by liquid scintillation counting; assay type: cell-based; in short: as §2
[7] = Drug level in Sprague-Dawley rat blood at 3 mg/kg, po after 2 hrs by HPLC analysis; assay type: ADME, organism-based; design: dose 3 mg/kg, route oral; conditions: whole blood, read-out: Drug uptake
In short: (§4)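 Total compound concentration was measured in brain and blood at 2, 4 and 8 h after a single oral 3 mg/kg dose. Brain/blood ratio was also derived. Values are mean ± SD of three rats.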

[8] = target: T3, 5-hydroxytryptamine receptor 1A (Homo sapiens, UniProt P08908); assay: Agonist activity at human cloned 5HT1A receptor expressed in CHO cells assessed as stimulation of [35S]GTPgammaS binding after 30 mins by liquid scintillation counting; assay type: functional, cell-based
T3 sequence (P08908 whole entry): T2 sequence (whole entry)
In short: (§5)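 Membranes from CHO cells expressing human 5-HT1A were diluted in 20 mM HEPES/3 mM MgCl2/120 mM NaCl, pH 7.4. They were preincubated with 20 μM GDP and test drug for 20 min at 30 °C, then held on ice for 15 min. [35S]GTPγS (100 pM) was added for 30 min at 30 °C. Samples were filtered, washed with cold HEPES/MgCl2 buffer, and bound radioactivity counted; EC50 and Emax reported.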

[9] = target: T4, 5-hydroxytryptamine receptor 3A (Homo sapiens, UniProt P46098); assay: Displacement of [3H]BRL-43694 from human 5HT3 receptor expressed in HEK293 cells by liquid scintillation counting; assay type: cell-based; in short: as §2
T4 sequence (P46098 whole entry): T1 sequence (whole entry)

[10] = target: 5-hydroxytryptamine receptor 2A (Rattus norvegicus) (UniProt P14842); assay: Inhibition of rat 5HT2 receptor AT 0.1 uM
Chain of 5-hydroxytryptamine receptor 2A (Rattus norvegicus) (P14842 whole entry): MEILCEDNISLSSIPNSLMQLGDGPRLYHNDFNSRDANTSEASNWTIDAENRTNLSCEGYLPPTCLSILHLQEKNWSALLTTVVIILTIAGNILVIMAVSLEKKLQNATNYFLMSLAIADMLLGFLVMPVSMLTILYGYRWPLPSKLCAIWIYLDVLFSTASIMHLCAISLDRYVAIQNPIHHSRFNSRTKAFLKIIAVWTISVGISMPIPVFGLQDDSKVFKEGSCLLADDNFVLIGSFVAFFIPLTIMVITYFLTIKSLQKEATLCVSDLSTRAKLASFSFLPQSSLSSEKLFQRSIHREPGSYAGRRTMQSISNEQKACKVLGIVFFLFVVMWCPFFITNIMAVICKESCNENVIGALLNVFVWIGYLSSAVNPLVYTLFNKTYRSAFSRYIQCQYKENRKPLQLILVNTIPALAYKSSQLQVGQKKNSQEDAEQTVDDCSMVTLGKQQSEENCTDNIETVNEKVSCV

Rattus norvegicus [11] = assay: Induction of 5HT1A receptor-mediated lower lip retraction behavior in rat at 10 mg/kg, iv after 30 mins; assay type: functional, organism-based; design: dose 10 mg/kg
In short: (§6)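 Rats were conditioned to test procedures over 2 weeks and acclimated to the test cage for 1 h. Vehicle was saline containing diluted HCl. Lower lip retraction and flat body posture were scored on a 0–3 scale at 5, 10, 20 and 30 min after dosing.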

Rattus norvegicus [12] = assay: […] activity in rat assessed as inhibition of 5HT-induced bradycardia at 10 ug/kg, iv by von Benzold-Jarisch reflex assay; assay type: functional
[13] = Drug level in Sprague-Dawley rat blood at 3 mg/kg, po after 8 hrs by HPLC analysis; assay type: ADME, organism-based; design: dose 3 mg/kg, route oral; conditions: whole blood, read-out: Drug uptake; in short: as §4
[14] = Ratio of drug level in brain to blood in Sprague-Dawley rat at 3 mg/kg, po after 4 hrs; assay type: ADME, organism-based; design: dose 3 mg/kg, route oral
In short: (§7)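 Rats dosed 3 mg/kg orally; total compound levels measured in brain and blood at 2, 4 and 8 h, brain/blood ratio derived. Mean ± SD of three rats.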

Rattus norvegicus [15] = assay: Effect on 5HT1A receptor-mediated hypothermic effect in rat assessed as change in rectal temperature at 10 mg/kg, iv after 30 mins; assay type: functional, organism-based; design: dose 10 mg/kg
In short: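 Rats were conditioned over 2 weeks and acclimated to the cage for 1 h before dosing (vehicle: saline with diluted HCl). Rectal temperature was recorded with a thermistor probe inserted 3 cm, before and 30 min after administration. The change in temperature was reported.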

[16] = Drug level in Sprague-Dawley rat brain at 3 mg/kg, po after 4 hrs by HPLC analysis; assay type: ADME, organism-based; design: dose 3 mg/kg, route oral; conditions: read-out: Drug uptake; in short: as §4
[17] = target: T5, 5-hydroxytryptamine receptor 3A (Cavia porcellus) (UniProt O70212); assay: Inhibition of 5HT3 receptor-mediated contraction of guinea pig ileum at 1 umol/L after 20 mins relative to control; assay type: tissue-based
T5 sequence (whole entry): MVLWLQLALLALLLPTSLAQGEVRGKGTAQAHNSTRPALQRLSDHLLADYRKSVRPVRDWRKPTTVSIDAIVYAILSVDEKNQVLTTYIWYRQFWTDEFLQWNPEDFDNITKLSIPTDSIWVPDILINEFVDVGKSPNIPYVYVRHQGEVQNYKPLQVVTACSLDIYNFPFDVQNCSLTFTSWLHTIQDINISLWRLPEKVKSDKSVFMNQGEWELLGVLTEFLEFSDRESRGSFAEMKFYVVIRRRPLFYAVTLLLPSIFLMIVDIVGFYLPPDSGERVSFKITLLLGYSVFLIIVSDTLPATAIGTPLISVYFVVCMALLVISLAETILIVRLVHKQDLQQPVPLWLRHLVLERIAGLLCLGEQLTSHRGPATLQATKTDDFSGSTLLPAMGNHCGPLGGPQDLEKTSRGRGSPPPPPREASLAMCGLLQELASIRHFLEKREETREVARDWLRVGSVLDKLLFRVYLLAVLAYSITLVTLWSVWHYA
In short: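 Ileum strips in Tyrode solution at 37 °C, gassed 5% CO2/95% O2, isotonic contractions under 1 g load. After at least 3 stable contractions to 10 μM 2-methyl-5-HT, tissue exposed to compound or DMSO vehicle for 20 min, then 10 μM 2-methyl-5-HT re-added; contraction expressed as % inhibition of control.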

[18] = target: Adrenergic receptor alpha-1 (Rattus norvegicus) (UniProt P15823+P23944+P43140); assay: Inhibition of rat alpha1 adrenergic receptor at 0.1 uM
[19] = Drug level in Sprague-Dawley rat blood at 3 mg/kg, po after 4 hrs by HPLC analysis; assay type: ADME, organism-based; design: dose 3 mg/kg, route oral; conditions: whole blood, read-out: Drug uptake; in short: as §4
[20] = Drug level in Sprague-Dawley rat brain at 3 mg/kg, po after 8 hrs by HPLC analysis; assay type: ADME, organism-based; design: dose 3 mg/kg, route oral; conditions: read-out: Drug uptake; in short: as §4
[21] = target: T3, 5-hydroxytryptamine receptor 1A; assay: Displacement of [3H]8-OH-DPAT from human 5HT1A receptor expressed in CHO cells by liquid scintillation counting; assay type: cell-based; in short: as §3
[22] = Ratio of drug level in brain to blood in Sprague-Dawley rat at 3 mg/kg, po after 8 hrs; assay type: ADME, organism-based; design: dose 3 mg/kg, route oral; in short: as §7
[23] = Drug level in Sprague-Dawley rat brain at 3 mg/kg, po after 2 hrs by HPLC analysis; assay type: ADME, organism-based; design: dose 3 mg/kg, route oral; conditions: read-out: Drug uptake; in short: as §4
[24] = Ratio of drug level in brain to blood in Sprague-Dawley rat at 3 mg/kg, po after 2 hrs; assay type: ADME, organism-based; design: dose 3 mg/kg, route oral; in short: as §7
[25] = target: T2, 5-hydroxytryptamine receptor 1A (Homo sapiens); assay: Agonist activity at human cloned 5HT1A receptor expressed in CHO cells assessed as stimulation of [35S]GTPgammaS binding at 900 uL after 30 mins by liquid scintillation counting; assay type: functional, cell-based; in short: as §5
Rattus norvegicus [26] = assay: Induction of 5HT1A receptor-mediated behavioral activity in rat assessed as appearance of flat body posture at 10 mg/kg, iv after 30 mins; assay type: functional, organism-based; design: dose 10 mg/kg; in short: as §6

Structure (SMILES): O=C1[C@@H]2[C@H]3CC[C@H](C3)[C@@H]2C(=O)N1CCCCN1CCN(c2ncccn2)CC1
inhibition (Rattus norvegicus [1]): inactive

Structure (SMILES): Cc1[nH]cnc1CN1CCc2c(c3ccccc3n2C)C1=O
inhibition (Rattus norvegicus [2]): Active

inhibition [3]: 1.4%
inhibition [4]: 76.9%
inhibition [5]: 96.3%
inhibition [6]: 18.4%
Structure (SMILES): Nn1c(=O)c2c(nc1[C@H]1CC[C@H](N3CCN(c4ccc5ccccc5n4)CC3)CC1)CCCC2

concentration at 2 h [7]: 97.4 nM
EC50 [8]: 30.7 nM
IC50 [9]: 45.7 nM
inhibition [10]: 78%
concentration at 8 h [13]: 28.3 nM
Kp at 4 h [14]: 6.59
concentration at 4 h [16]: 367 nM
inhibition [17]: 90.1%
inhibition [18]: 63%
concentration at 4 h [19]: 55.5 nM
concentration at 8 h [20]: 204 nM
IC50 [21]: < 10 nM
Kp at 8 h [22]: 7.65
concentration at 2 h [23]: 685 nM
Kp at 2 h [24]: 7.11
Emax [25]: 94.7%
Structure (SMILES): Nn1c(CCCCN2CCN(c3ccc4ccccc4n3)CC2)nc2ccccc2c1=O
Activity (Rattus norvegicus [11]): Active
inhibition in vivo at 0.01 mg/kg (Rattus norvegicus [12]): 21.9%
deltaT (Rattus norvegicus [15]): -1.9 °C
Activity (Rattus norvegicus [26]): Active

Reference: ChEMBL document CHEMBL1275331, “Discovery of a novel 5-HT(3) antagonist/5-HT(1A) agonist 3-amino-5,6,7,8-tetrahydro-2-{4-[4-(quinolin-2-yl)piperazin-1-yl]butyl}quinazolin-4(3H)-one (TZB-30878) as an orally bioavailable agent for irritable bowel syndrome” (J Med Chem, 2010)
